Series [1] addresses Amyloid-beta precursor protein (Homo sapiens) (UniProt P05067). Briefly: Inhibition of Amyloid beta (1 to 40) (unknown origin) fibril formation at Abeta:compound ratio of 1:10 after 4 days by Thioflavin-T fluorescence assay. The method in brief: (§1)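 Aβ fibrillogenesis was measured by quantitative Thioflavin-T fluorescence with Aβ at 100 µM and Aβ:inhibitor at 1:10, or 1:1 for one compound. Signal was normalized to the fluorescence of the inhibitor-free control.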

Series [2] addresses T1, Cholinesterase (Homo sapiens, UniProt P06276). Briefly: Inhibition of BuChE (unknown origin) assessed as reduction in S-butyrylthiocholine chloride hydrolysis at 10 uM after 15 mins by Ellman method. The method in brief: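 Single-concentration screen of the commercial and synthetic sulfonamides. Read-out is percent inhibition of BuChE activity. Galanthamine serves as the reference standard.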
For orientation: In Ellman's method for cholinesterases, released thiocholine reacts with DTNB.

The target in series [3] is Amyloid-beta precursor protein (Homo sapiens) (UniProt P05067). Briefly: Stimulation of Amyloid beta (1 to 42) (unknown origin) oligomer assembly at Abeta:compound ratio of 0.0002 after 30 mins by single-site ELISA assay. The method in brief: (§2)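 Oligomer formation was read in a single-site streptavidin-based assay using biotinyl-Aβ(1–42) at 0.01 µM. Aβ/inhibitor ratio was 0.0002, with 30 min incubation.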
Sequence of Amyloid-beta precursor protein (Homo sapiens) (P05067 whole entry): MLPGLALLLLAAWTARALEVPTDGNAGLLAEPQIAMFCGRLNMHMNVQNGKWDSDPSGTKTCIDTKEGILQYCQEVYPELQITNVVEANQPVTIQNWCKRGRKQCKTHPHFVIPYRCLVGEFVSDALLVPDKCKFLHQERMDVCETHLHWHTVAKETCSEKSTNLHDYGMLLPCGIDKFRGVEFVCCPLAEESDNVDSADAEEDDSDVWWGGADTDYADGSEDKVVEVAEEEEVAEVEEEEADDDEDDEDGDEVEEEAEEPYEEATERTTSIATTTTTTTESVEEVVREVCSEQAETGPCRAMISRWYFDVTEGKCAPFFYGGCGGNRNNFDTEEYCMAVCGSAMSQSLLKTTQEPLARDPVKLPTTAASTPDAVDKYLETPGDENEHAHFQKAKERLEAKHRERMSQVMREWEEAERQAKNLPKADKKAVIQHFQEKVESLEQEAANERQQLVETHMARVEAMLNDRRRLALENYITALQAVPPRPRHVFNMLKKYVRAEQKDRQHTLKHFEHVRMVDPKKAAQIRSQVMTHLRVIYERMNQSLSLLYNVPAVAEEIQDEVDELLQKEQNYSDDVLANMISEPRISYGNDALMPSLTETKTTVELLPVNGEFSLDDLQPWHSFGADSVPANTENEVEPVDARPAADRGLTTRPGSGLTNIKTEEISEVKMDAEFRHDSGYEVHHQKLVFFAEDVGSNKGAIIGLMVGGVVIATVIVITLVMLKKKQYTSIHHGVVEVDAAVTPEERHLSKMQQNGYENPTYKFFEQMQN
For orientation: In an ELISA, binding on a coated surface is turned into a signal by an enzyme label.

The nature of series [4]: Antioxidant activity assessed as DPPH radical scavenging activity at 10 uM after 30 mins. It is filed as physicochemical. Conditions: 0.5 h. On the technique in general: Loss of DPPH colour is used to gauge radical scavenging.
Series [5] addresses Amyloid-beta precursor protein (Homo sapiens) (UniProt P05067). The series can be described thus: Inhibition of Amyloid beta (1 to 42) (unknown origin) oligomer assembly at Abeta:compound ratio of 0.0002 after 30 mins by single-site ELISA assay. A digest of the protocol:
as §2

Series [6] shares this target. The series can be described thus: Stimulation of Amyloid beta (1 to 40) (unknown origin) fibril formation at Abeta:compound ratio of 1:10 after 4 days by Thioflavin-T fluorescence assay. A digest of the protocol:
as §1

In a further series the target is Acetylcholinesterase (Homo sapiens, UniProt P22303). Briefly: Inhibition of AChE (unknown origin) assessed as reduction in acetylthiocholine iodide hydrolysis after 15 mins by Ellman method.
Sequence of Acetylcholinesterase (P22303 whole entry): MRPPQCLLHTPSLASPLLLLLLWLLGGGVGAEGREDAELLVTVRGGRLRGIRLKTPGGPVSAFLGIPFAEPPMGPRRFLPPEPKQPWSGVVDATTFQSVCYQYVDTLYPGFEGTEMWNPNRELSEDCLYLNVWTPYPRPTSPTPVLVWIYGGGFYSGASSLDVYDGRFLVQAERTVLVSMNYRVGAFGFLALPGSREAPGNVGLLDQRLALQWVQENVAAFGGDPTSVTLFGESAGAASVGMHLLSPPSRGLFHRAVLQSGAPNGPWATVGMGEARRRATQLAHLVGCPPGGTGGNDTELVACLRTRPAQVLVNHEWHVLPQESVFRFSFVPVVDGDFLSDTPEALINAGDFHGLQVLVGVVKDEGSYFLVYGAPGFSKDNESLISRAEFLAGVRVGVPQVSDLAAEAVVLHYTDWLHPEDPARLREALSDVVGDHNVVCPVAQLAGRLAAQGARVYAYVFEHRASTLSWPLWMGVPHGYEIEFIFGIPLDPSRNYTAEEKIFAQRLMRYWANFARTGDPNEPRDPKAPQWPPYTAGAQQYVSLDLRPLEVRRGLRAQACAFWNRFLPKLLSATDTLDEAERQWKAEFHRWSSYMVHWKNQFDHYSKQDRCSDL
In series [7] the target is T1, Cholinesterase. The series can be described thus: Inhibition of BuChE (unknown origin) assessed as reduction in S-butyrylthiocholine chloride hydrolysis after 15 mins by Ellman method.
Series [8] has as its target Amyloid-beta precursor protein (Homo sapiens) (UniProt P05067). Briefly: Inhibition of Amyloid beta (1 to 40) (unknown origin) fibril formation at Abeta:compound ratio of 1:10 after 4 days by atomic force microscopy. The method in brief:
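Aβ(1–40) was incubated for 4 days with or without inhibitor, at 100 µM Aβ and Aβ:inhibitor 1:10. Fibril morphology was imaged by atomic force microscopy against a solvent-treated control.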

The target is the same in series [9]. The series can be described thus: Inhibition of Amyloid beta (1 to 40) (unknown origin) fibril formation at Abeta:compound ratio of 1:1 after 4 days by Thioflavin-T fluorescence assay. Conditions: concentration not given here. The method in brief: as §1

Active and inactive are the calls of the source. The rule behind the calls is not given here. Some results are limits rather than exact numbers.

This passage reports inhibition, Activity and IC50 results from ChEMBL document CHEMBL3352170, “Sulfonamides as multifunctional agents for Alzheimer's disease” (Bioorg Med Chem Lett, 2015).

T1 sequence (P06276 whole entry): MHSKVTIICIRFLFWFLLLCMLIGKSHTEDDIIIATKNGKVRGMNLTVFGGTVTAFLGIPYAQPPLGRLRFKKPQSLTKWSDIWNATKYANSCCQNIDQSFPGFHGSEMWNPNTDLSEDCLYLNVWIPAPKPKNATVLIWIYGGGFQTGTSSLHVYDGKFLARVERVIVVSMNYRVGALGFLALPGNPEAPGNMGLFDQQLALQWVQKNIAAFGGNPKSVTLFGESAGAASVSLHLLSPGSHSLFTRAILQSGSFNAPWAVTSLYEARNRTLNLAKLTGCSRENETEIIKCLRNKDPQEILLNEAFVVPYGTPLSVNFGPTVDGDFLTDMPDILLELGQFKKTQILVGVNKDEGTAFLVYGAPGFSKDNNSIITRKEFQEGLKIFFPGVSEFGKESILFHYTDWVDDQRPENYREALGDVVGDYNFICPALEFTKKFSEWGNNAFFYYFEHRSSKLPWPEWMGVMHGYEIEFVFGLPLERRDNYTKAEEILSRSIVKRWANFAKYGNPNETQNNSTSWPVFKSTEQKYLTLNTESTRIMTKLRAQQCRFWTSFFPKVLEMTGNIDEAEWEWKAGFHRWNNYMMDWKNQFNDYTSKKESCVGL

By inhibition is commonly meant the change of the read-out against control, counted positive when it falls. For the molecule `CC(NCCCS(=O)(=O)NCCNc1cccc2ccccc12)c1ccccc1` (centres undefined), the inhibition result in [1] was “Active”. The inhibition at Cholinesterase [2] was more than 40%. In addition, in series [3], the result was Active.

On to `CC(C(O)c1ccccc1)N(C)CCCS(=O)(=O)NCCNc1cccc2ccccc12.Cl` (centres undefined), for which the inhibition result in series [1] is “Active”. Besides, the inhibition at Cholinesterase [2] is more than 40%. In [4], the result was Active. Moreover, in series [3], the result was Active.

As for `O=S(=O)(CCCNCCc1c[nH]c2ccccc12)NCCNc1cccc2ccccc12`, in series [1], the inhibition entry is “Active”. For the same molecule, at Cholinesterase [2], the inhibition is more than 80%. In addition, the result in series [3] was Active.

As for `NS(=O)(=O)c1ccccc1Br`, the inhibition in series [5] was less than 54%. Further, in [6], the result was Active.

On to `CCN(CC)CCCN1C(=O)c2ccccc2S1(=O)=O`, for which the inhibition in series [5] is less than 54%. Moreover, the outcome in series [6] was Active.

With `CCN(CC)CCN1C(=O)c2ccccc2S1(=O)=O`, the inhibition in series [5] is less than 54%. For the same molecule, the result in series [6] was Active.

Consider `O=C1c2ccccc2S(=O)(=O)N1CCCN1CCN(Cc2ccccc2)CC1`, for which, in series [5], the inhibition entry is “inactive”. The outcome in [6] was Active.

For `O=S(=O)(CCCN1CCN(c2ncccn2)CC1)NCCNc1cccc2ccccc12`, the inhibition result in series [1] is “Active”. Besides, the outcome in [3] was Active.

As for `O=C1c2ccccc2S(=O)(=O)N1CCO`, in series [5], the inhibition is less than 54%. Moreover, the result in series [6] was Active.

`Cc1ccccc1S(N)(=O)=O`: the inhibition in [5] is less than 54%. For the same molecule, in [6], the result was Active.

Regarding `O=S(=O)(CCCN1CCN(c2ccccn2)CC1)NCCNc1cccc2ccccc12`, the inhibition result in series [1] was “Active”. Besides, the inhibition at Cholinesterase [2] was more than 40%. Besides, in [3], the outcome was Active.

As for `NS(=O)(=O)c1ccc([N+](=O)[O-])cc1`, the inhibition in series [5] is less than 54%. In series [6], the result was Active.

For the molecule `O=S(=O)(CCCN1CCC(O)CC1)NCCNc1cccc2ccccc12`, the inhibition in series [1] (concentration not given here) was determined as 64%. The outcome in series [3] was Active.

Take `O=C(CCC(=O)NCCNc1cccc2ccccc12)NCCNc1cccc2ccccc12`: the inhibition entry in series [1] was “Active”. Also, the inhibition in series [5] was 50%.

For `O=S(=O)(CCCN1CCOCC1)NCCNc1cccc2ccccc12`, in [1], the inhibition result is “Active”. For the same molecule, the result in [3] was Active.

`O=C1c2ccccc2S(=O)(=O)N1CCCN(CCO)CCO`: the inhibition in series [5] is less than 54%. Besides, the result in [6] was Active.

As a reminder, the IC50 is the concentration needed to halve the response being measured. `O=S(=O)(CCCN1CCN(Cc2ccccc2)CC1)NCCNc1cccc2ccccc12`: the results for the inhibition (in [1] (concentration not given here); on Cholinesterase [2]) were 43% and 90%, respectively. For the same molecule, the 50% inhibitory concentration (IC50) amounted to 160 nM at Acetylcholinesterase and 2000 nM at Cholinesterase [7]. In addition, the outcome in series [4] was Active. For the same molecule, in [3], the result was Active.

As to `O=S(=O)(CCCN1CCC(Cc2ccccc2)CC1)NCCNc1cccc2ccccc12`, the inhibition in series [1] (concentration not given here) is 60%; at Cholinesterase [2], more than 40%. Also, the result in series [3] was Active.

Take `Oc1ccc(/C=C/c2cc(O)cc(O)c2)cc1` [RESVERATROL]: the outcome in series [4] was Active.

With `Cl.O=S(=O)(CCCN(CCO)CCO)NCCNc1cccc2ccccc12`, the inhibition entry in [1] was “Active”. In addition, the outcome in series [4] was Active. The outcome in series [3] was Active.

On to `O=S(=O)(CCCCl)NCCNc1cccc2ccccc12`, for which the inhibition entry in [1] was “Active”. In addition, in series [3], the outcome was Active.

For the molecule `O=S(=O)(CCCN1CCC(c2ccccc2)CC1)NCCNc1cccc2ccccc12`, the inhibition stood at 87% in [1] (concentration not given here) and 58% on Cholinesterase [2]. For the same molecule, in series [3], the outcome was Active. Also, the inhibition result in [8] was “Active”. For the same molecule, the IC50 on Cholinesterase [7] amounted to 5080 nM.

Regarding `COc1ccc(S(N)(=O)=O)cc1`, the inhibition in [5] is less than 54%. The outcome in series [6] was Active.

Consider `O=C(NCCCCNC(=O)c1ccc2ccccc2c1)c1ccc2ccccc2c1`, for which the inhibition result in series [1] is “Active”. Also, the inhibition in series [5] came to 99%.

For `O=S(=O)(CCCNCCNc1cccc2ccccc12)NCCNc1cccc2ccccc12`, the values for the inhibition (at Cholinesterase [2]; in series [9]) were 99% and 45%, respectively. Moreover, in series [3], the result was Active. In addition, on Cholinesterase [7], the half-inhibitory concentration (IC50) came out at 930 nM.

With `O=S(=O)(CCCN1CCN(c2ccccc2)CC1)NCCNc1cccc2ccccc12`, the inhibition entry in series [1] was “Active”. Further, the inhibition at Cholinesterase [2] was more than 40%. The result in series [3] was Active.

As for `O=C1NS(=O)(=O)c2ccccc21` [SACCHARIN], the inhibition was 73% at Cholinesterase [2] and less than 54% in series [5]. Besides, in series [6], the result was Active. For the same molecule, at Cholinesterase [7], the IC50 is 3600 nM.

With `O=C1c2ccccc2S(=O)(=O)N1CCCN1CCC(O)CC1`, the inhibition in [5] is less than 54%. For the same molecule, the result in [6] was Active.
